# Key:
# Mus sp. [1] = assay: In vivo evaluation of % survival rate after peroral administration on 7th day at dose 1 mg/kg; type: functional; details: Mus sp., po
# Kluyveromyces marxianus [2] = assay: Evaluation of In vitro antifungal activity against Candida pseudotropicalis ATCC 28838 by broth macro dilution method; type: functional
# Procedure, shortened: (§1)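 Yeast MIC and MFC by broth macrodilution per NCCLS M27-P in RPMI-1640 buffered with 0.165 M MOPS. Fluconazole in sterile water, other drugs in DMSO. C. parapsilosis ATCC 22019 is the reference strain in each run. MIC is the lowest concentration with turbidity ≤ the 80% inhibition standard. For MFC, 0.04 mL from clear tubes is plated on Sabouraud agar; MFC is the lowest concentration giving ≤1 colony.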
# Candida tropicalis [3] = assay: Evaluation of In vitro antifungal activity against Candida tropicalis 2.11 by broth macro dilution method; type: functional; procedure, shortened: as §1
# Microsporum canis = assay: In vitro evaluation of minimum inhibitory concentration against Microsporum canis 47; type: functional; details: Microsporum canis; read-out: MIC
# Procedure, shortened: (§2)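 Stocks are 800 μg/mL in 50% ethanol. Each plate gets 10 μL of inoculum at 10^5 cfu/mL. Incubation at 25 °C, 48 h for yeasts and 120 h for dermatophytes and molds. Organisms are ATCC strains or clinical isolates.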
# Aspergillus flavus = assay: In vitro evaluation of minimum inhibitory concentration against Aspergillus flavus 19; type: functional; details: Aspergillus flavus; read-out: MIC; procedure, shortened: as §2
# Candida albicans [4] = assay: Evaluation of In vitro antifungal activity against Candida albicans 406 by broth macro dilution method; type: functional; procedure, shortened: as §1
# Trichophyton rubrum = assay: In vitro evaluation of minimum inhibitory concentration against Trichophyton rubrum 90; type: functional; details: Trichophyton rubrum; read-out: MIC; procedure, shortened: as §2
# Kluyveromyces marxianus [5] = assay: Evaluation of In vitro antifungal activity against yeasts by broth macro dilution method; type: functional; procedure, shortened: as §1
# Pichia kudriavzevii [6] = assay: In vitro evaluation of minimum inhibitory concentration against Candida krusei 70; type: functional; details: Pichia kudriavzevii; read-out: MIC; procedure, shortened: as §2
# Candida albicans [7] = assay: Evaluation of In vitro antifungal activity against Candida albicans 31 by broth macro dilution method; type: functional; procedure, shortened: as §1
# [8] = test system: Meyerozyma guilliermondii; assay: In vitro evaluation of minimum inhibitory concentration against Candida guilliermondii 26; type: functional; details: Meyerozyma guilliermondii; read-out: MIC; procedure, shortened: as §2
# Mus sp. [9] = assay: In vivo evaluation of % survival rate after peroral administration on 5th day at dose 0.5 mg/kg; type: functional; details: route oral
# Candida albicans [10] = assay: Evaluation of […] antifungal activity against Candida albicans 60 by broth macro dilution method; type: functional; procedure, shortened: as §1
# Candida albicans [11] = assay: Evaluation of In vitro antifungal activity against Candida albicans 76 by broth macro dilution method; type: functional; procedure, shortened: as §1
# Mus sp. [12] = assay: In vivo evaluation of % survival rate after peroral administration on 5th day at dose 1 mg/kg; type: functional; details: Mus sp., po
# Pichia kudriavzevii [13] = assay: Evaluation of In vitro antifungal activity against Candida krusei 70 by broth macro dilution method; type: functional; procedure, shortened: as §1
# Mus sp. [14] = assay: In vivo evaluation of % survival rate after peroral administration on 9th day at dose 1 mg/kg; type: functional; details: Mus sp., po
# Candida albicans [15] = assay: In vitro evaluation of minimum inhibitory concentration against Candida albicans 76; type: functional; details: Candida albicans; read-out: MIC; procedure, shortened: as §2
# Pichia kudriavzevii [16] = assay: Evaluation of In vitro antifungal activity against Candida krusei C64 by broth macro dilution method; type: functional; procedure, shortened: as §1
# Cryptococcus neoformans [17] = assay: Evaluation of In vitro antifungal activity against Cryptococcus neoformans 74 by broth macro dilution method; type: functional; procedure, shortened: as §1
# Trichophyton benhamiae = assay: In vitro evaluation of minimum inhibitory concentration against Trichophyton mentagrophytes 23; type: functional, Arthroderma benhamiae; details: Trichophyton benhamiae; read-out: MIC; procedure, shortened: as §2
# Candida albicans [18] = assay: Evaluation of In vitro antifungal activity against Candida albicans C52 by broth macro dilution method; type: functional; procedure, shortened: as §1
# Candida parapsilosis [19] = assay: Evaluation of In vitro antifungal activity against Candida parapsilosis 2.07 by broth macro dilution method; type: functional; details: Lodderomyces parapsilosis; procedure, shortened: as §1
# Candida albicans [20] = assay: Evaluation of In vitro antifungal activity against Candida albicans ATCC 10231 by broth macro dilution method; type: functional; procedure, shortened: as §1
# Candida parapsilosis [21] = assay: In vitro evaluation of minimum inhibitory concentration against Candida parapsilosis 61; type: functional; details: Lodderomyces parapsilosis; read-out: MIC; procedure, shortened: as §2
# Candida albicans [22] = assay: Evaluation of In vitro antifungal activity against Candida albicans C56 by broth macro dilution method; type: functional; procedure, shortened: as §1
# Candida parapsilosis [23] = assay: Evaluation of In vitro antifungal activity against Candida parapsilosis ATCC 22019 by broth macro dilution method; type: functional; details: Lodderomyces parapsilosis; procedure, shortened: as §1
# Candida tropicalis [24] = assay: Evaluation of In vitro antifungal activity against Candida tropicalis 50 by broth macro dilution method; type: functional; procedure, shortened: as §1
# Candida albicans [25] = assay: Evaluation of In vitro antifungal activity against Candida albicans 60 by broth macro dilution method
# Nannizzia gypsea = assay: In vitro evaluation of minimum inhibitory concentration against Microsporum gypseum 22; type: functional; details: Nannizzia gypsea; read-out: MIC; procedure, shortened: as §2
# Mus sp. [26] = assay: In vivo evaluation of % survival rate after peroral administration on 3rd day at dose 0.5 mg/kg; type: functional; details: route oral
# Nakaseomyces glabratus = assay: Evaluation of In vitro antifungal activity against Torulopsis glabrata 78 by broth macro dilution method; type: functional; procedure, shortened: as §1
# Mus sp. [27] = assay: In vivo evaluation of % survival rate after peroral administration on 3rd day at dose 1 mg/kg; type: functional; details: Mus sp., po
# Aspergillus niger = assay: In vitro evaluation of minimum inhibitory concentration against Aspergillus niger 18; type: functional; details: Aspergillus niger; read-out: MIC; procedure, shortened: as §2
# Candida parapsilosis [28] = assay: Evaluation of In vitro antifungal activity against Candida parapsilosis C74 by broth macro dilution method; type: functional; details: Lodderomyces parapsilosis; procedure, shortened: as §1
# Candida parapsilosis [29] = assay: Evaluation of In vitro antifungal activity against Candida parapsilosis C292 by broth macro dilution method; type: functional; details: Lodderomyces parapsilosis; procedure, shortened: as §1
# [30] = test system: Meyerozyma guilliermondii; assay: Evaluation of In vitro antifungal activity against Candida guilliermondii 26 by broth macro dilution method; type: functional; procedure, shortened: as §1
# Mus musculus = assay: In vivo evaluation of % survival rate after peroral administration on 7th day at dose 0.5 mg/kg; type: functional; details: Mus musculus, po
# Aspergillus fumigatus = assay: In vitro evaluation of minimum inhibitory concentration against Aspergillus fumigatus 33; type: functional; details: Aspergillus fumigatus; read-out: MIC; procedure, shortened: as §2
# Candida albicans [31] = assay: Evaluation of In vitro antifungal activity against Candida albicans 2.01 by broth macro dilution method; type: functional; procedure, shortened: as §1
# Candida parapsilosis [32] = assay: Evaluation of In vitro antifungal activity against Candida parapsilosis ATCC 141095 by broth macro dilution method; type: functional; details: Lodderomyces parapsilosis; procedure, shortened: as §1
# Mus sp. [33] = assay: In vivo evaluation of % survival rate after peroral administration on 9th day at dose 0.5 mg/kg; type: functional; details: Mus sp., po
# Cryptococcus neoformans [34] = assay: Evaluation of In vitro antifungal activity against Cryptococcus neoformans 87 by broth macro dilution method; type: functional; procedure, shortened: as §1
smiles,measurement,setting,value
OC(Cn1cncn1)(Cn1cncn1)c1ccc(F)cc1F [FLUCONAZOLE],survival at 1 mg/kg,Mus sp. [1],52%
same,MFC,Kluyveromyces marxianus [2],32 µg/mL
same,MFC,Candida tropicalis [3],> 64 µg/mL
same,MIC,Candida tropicalis [3],1 µg/mL
same,MIC,Microsporum canis,> 80 µg/mL
same,MIC,Aspergillus flavus,> 80 µg/mL
same,MFC,Candida albicans [4],> 64 µg/mL
same,MIC,Candida albicans [4],0.25 µg/mL
same,MIC,Trichophyton rubrum,> 80 µg/mL
same,MIC,Kluyveromyces marxianus [5],0.5 µg/mL
same,MIC,Pichia kudriavzevii [6],> 80 µg/mL
same,MFC,Candida albicans [7],> 64 µg/mL
same,MIC,Candida albicans [7],0.25 µg/mL
same,MIC,[8],10 µg/mL
same,survival at 0.5 mg/kg,Mus sp. [9],90%
same,MIC,Candida albicans [10],0.5 µg/mL
same,MFC,Candida albicans [11],> 64 µg/mL
same,MIC,Candida albicans [11],0.25 µg/mL
same,survival at 1 mg/kg,Mus sp. [12],96%
same,MFC,Pichia kudriavzevii [13],> 64 µg/mL
same,MIC,Pichia kudriavzevii [13],32 µg/mL
same,survival at 1 mg/kg,Mus sp. [14],6%
same,MIC,Candida albicans [15],40 µg/mL
same,MFC,Pichia kudriavzevii [16],> 64 µg/mL
same,MIC,Pichia kudriavzevii [16],64 µg/mL
same,MFC,Cryptococcus neoformans [17],1 µg/mL
same,MIC,Cryptococcus neoformans [17],0.5 µg/mL
same,MIC,Trichophyton benhamiae,> 80 µg/mL
same,MFC,Candida albicans [18],> 64 µg/mL
same,MIC,Candida albicans [18],0.25 µg/mL
same,MFC,Candida parapsilosis [19],> 64 µg/mL
same,MIC,Candida parapsilosis [19],1 µg/mL
same,MFC,Candida albicans [20],> 64 µg/mL
same,MIC,Candida albicans [20],2 µg/mL
same,MIC,Candida parapsilosis [21],20 µg/mL
same,MFC,Candida albicans [22],> 64 µg/mL
same,MIC,Candida albicans [22],0.5 µg/mL
same,MFC,Candida parapsilosis [23],> 64 µg/mL
same,MIC,Candida parapsilosis [23],4 µg/mL
same,MFC,Candida tropicalis [24],> 64 µg/mL
same,MIC,Candida tropicalis [24],8 µg/mL
same,MFC,Candida albicans [25],> 64 µg/mL
same,MIC,Nannizzia gypsea,> 80 µg/mL
same,survival at 0.5 mg/kg,Mus sp. [26],100%
same,MFC,Nakaseomyces glabratus,> 64 µg/mL
same,MIC,Nakaseomyces glabratus,32 µg/mL
same,survival at 1 mg/kg,Mus sp. [27],100%
same,MIC,Aspergillus niger,> 80 µg/mL
same,MFC,Candida parapsilosis [28],2 µg/mL
same,MIC,Candida parapsilosis [28],0.25 µg/mL
same,MFC,Candida parapsilosis [29],> 64 µg/mL
same,MIC,Candida parapsilosis [29],1 µg/mL
same,MIC,[30],8 µg/mL
same,survival at 0.5 mg/kg,Mus musculus,20%
same,MIC,Aspergillus fumigatus,> 80 µg/mL
same,MFC,Candida albicans [31],> 64 µg/mL
same,MIC,Candida albicans [31],1 µg/mL
same,MFC,Candida parapsilosis [32],> 64 µg/mL
same,MIC,Candida parapsilosis [32],2 µg/mL
same,survival at 0.5 mg/kg,Mus sp. [33],10%
same,MFC,Cryptococcus neoformans [34],> 64 µg/mL
same,MIC,Cryptococcus neoformans [34],8 µg/mL

# Reference: ChEMBL document CHEMBL1128448, “Synthesis and antifungal activity of new azole derivatives containing an N-acylmorpholine ring” (1995)
